Measurements published in ChEMBL document CHEMBL2150914, “Synthesis and biological evaluation of N-arylbenzo[b]thieno[3,2-d]pyrimidin-4-amines and their pyrido and pyrazino analogues as Ser/Thr kinase inhibitors” (Eur J Med Chem, 2012).

What was measured:
[1] = molecular target: Cyclin-dependent kinase 5/CDK5 activator 1 (Homo sapiens, UniProt Q00535); assay: Inhibition of human recombinant GST-tagged CDK5/p25 expressed in Escherichia coli using histone H1 as substrate and [gamma32P]ATP after 30 mins by scintillation counting
Cyclin-dependent kinase 5/CDK5 activator 1, sequence (Q00535 whole entry): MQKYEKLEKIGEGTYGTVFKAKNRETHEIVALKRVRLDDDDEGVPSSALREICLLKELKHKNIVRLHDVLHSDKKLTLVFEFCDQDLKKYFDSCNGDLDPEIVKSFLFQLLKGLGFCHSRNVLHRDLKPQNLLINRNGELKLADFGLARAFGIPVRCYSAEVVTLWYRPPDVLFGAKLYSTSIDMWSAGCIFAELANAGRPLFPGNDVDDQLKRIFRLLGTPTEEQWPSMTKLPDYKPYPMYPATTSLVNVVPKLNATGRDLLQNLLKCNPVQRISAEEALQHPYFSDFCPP
Cyclin-dependent kinase 5/CDK5 activator 1, sequence (Q15078 whole entry, further chain): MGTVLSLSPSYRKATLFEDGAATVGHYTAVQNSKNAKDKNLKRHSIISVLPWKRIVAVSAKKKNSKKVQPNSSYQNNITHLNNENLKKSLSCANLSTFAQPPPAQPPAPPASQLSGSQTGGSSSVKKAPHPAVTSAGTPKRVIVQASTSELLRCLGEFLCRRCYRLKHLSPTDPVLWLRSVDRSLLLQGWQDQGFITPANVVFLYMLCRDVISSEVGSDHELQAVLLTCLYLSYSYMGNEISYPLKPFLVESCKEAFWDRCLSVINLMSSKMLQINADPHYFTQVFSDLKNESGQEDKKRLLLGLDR

[2] = molecular target: Dual specificity protein kinase CLK1 (Homo sapiens, UniProt P49759); assay: Inhibition of human recombinant GST-tagged CLK1 expressed in Escherichia coli using GRSRSRSRSRSR as substrate and [gamma32P]ATP after 30 mins by scintillation counting
Dual specificity protein kinase CLK1, sequence (P49759 whole entry): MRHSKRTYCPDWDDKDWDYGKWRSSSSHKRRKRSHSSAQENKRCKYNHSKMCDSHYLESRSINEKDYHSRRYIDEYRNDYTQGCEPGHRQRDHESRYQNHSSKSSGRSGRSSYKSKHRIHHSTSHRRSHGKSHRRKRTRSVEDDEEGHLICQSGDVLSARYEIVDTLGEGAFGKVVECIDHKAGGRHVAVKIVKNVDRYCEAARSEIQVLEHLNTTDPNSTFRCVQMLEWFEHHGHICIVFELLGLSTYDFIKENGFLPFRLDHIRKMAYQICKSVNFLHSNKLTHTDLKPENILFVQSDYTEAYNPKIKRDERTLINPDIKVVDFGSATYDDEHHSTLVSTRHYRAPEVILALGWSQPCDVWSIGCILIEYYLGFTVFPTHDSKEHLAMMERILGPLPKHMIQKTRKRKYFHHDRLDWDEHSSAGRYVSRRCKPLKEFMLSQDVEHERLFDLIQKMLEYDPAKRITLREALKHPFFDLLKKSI

[3] = Inhibition of pig CK1delta/epsilon isolated from brain using RRKHAAIGpSAYSITA as substrate and [gamma32P]ATP after 30 mins by scintillation counting; design: species or system Sus scrofa
[4] = molecular target: Glycogen synthase kinase-3 (Sus scrofa, UniProt B2LUN4+I6LNT8); assay: Inhibition of pig GSK3alpha/beta isolated from brain using YRRAAVPPSPSLSRHSSPHQpSEDEEE as substrate and [gamma32P]ATP after 30 mins by scintillation counting
Procedure, shortened: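 Assay run at 30 °C in one of two buffers: buffer A (Tris-HCl pH 7.5 with MgCl2, EGTA, DTT, heparin) or buffer B (Mops pH 7.2 with beta-glycerophosphate, EGTA, MgCl2, DTT, vanadate). Peptide substrate. Blank values subtracted and activity expressed as % of maximal, uninhibited activity. Controls with matching DMSO dilutions.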

[5] = molecular target: Dual specificity tyrosine-phosphorylation-regulated kinase 1A (Rattus norvegicus, UniProt Q63470); assay: Inhibition of rat recombinant GST-tagged DYRK1A expressed in Escherichia coli using KKISGRLSPIMTEQ as substrate and [gamma32P]ATP after 30 mins by scintillation counting
Procedure, shortened: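 Rat DYRK1A, expressed in E. coli as a GST fusion and purified on glutathione-agarose. Blanks subtracted. Activity given as % of uninhibited maximum. DMSO dilution controls.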

Structure (SMILES) | IC50 [1] | IC50 [2] | IC50 [3] | IC50 [4] | IC50 [5]
c1ccc(Nc2ncnc3c2sc2ncccc23)cc1 | > 10 µM | 4.5 µM | 0.18 µM | > 10 µM | > 10 µM
COc1ccc(Nc2ncnc3c2sc2ccccc23)cc1OC | > 10 µM |  | > 10 µM | > 10 µM | 3.7 µM
COc1ccc(Nc2ncnc3c2sc2nccnc23)cc1OC | > 10 µM |  | > 10 µM | > 10 µM | > 10 µM
c1ccc2c(c1)sc1c(Nc3ccc4c(c3)OCCO4)ncnc12 | > 10 µM |  | > 10 µM | > 10 µM | > 10 µM
COc1cc(Nc2ncnc3c2sc2nccnc23)cc(OC)c1 | > 10 µM |  | 7.8 µM | > 10 µM | > 10 µM
c1cnc2c(c1)sc1c(Nc3ccc4c(c3)OCO4)ncnc12 | > 10 µM | > 10 µM | > 10 µM | > 10 µM | > 10 µM
COc1cc(Nc2ncnc3c2sc2ncccc23)cc(OC)c1OC | > 10 µM | > 10 µM | > 10 µM | > 10 µM | > 10 µM
O=[N+]([O-])c1cc(Nc2ncnc3c2sc2cccnc23)ccc1O | > 10 µM | > 10 µM | 0.12 µM | > 10 µM | 5.8 µM
c1cnc2sc3c(Nc4ccc5c(c4)OCO5)ncnc3c2c1 | > 10 µM | 2.2 µM | 0.44 µM | > 10 µM | > 10 µM
c1ccc2c(c1)sc1c(Nc3ccc4c(c3)OCO4)ncnc12 | > 10 µM |  | > 10 µM | > 10 µM | > 10 µM
Fc1cc(Br)ccc1Nc1ncnc2c1sc1ccccc12 | > 10 µM |  | > 10 µM | > 10 µM | > 10 µM
O=[N+]([O-])c1cc(Nc2ncnc3c2sc2ncccc23)ccc1O | > 10 µM | > 10 µM | > 10 µM | > 10 µM | > 10 µM
c1cnc2c(n1)sc1c(Nc3ccc4c(c3)OCCO4)ncnc12 | > 10 µM |  | > 10 µM | > 10 µM | > 10 µM
COc1ccc(Nc2ncnc3c2sc2cccnc23)cc1OC | > 10 µM | > 10 µM | > 10 µM | > 10 µM | 3.7 µM
COc1cc(Nc2ncnc3c2sc2cccnc23)cc(OC)c1 | > 10 µM | > 10 µM | > 10 µM | > 10 µM | > 10 µM
COc1ccc(Nc2ncnc3c2sc2cccnc23)cc1 | > 10 µM | > 10 µM | > 10 µM | > 10 µM | > 10 µM
c1cnc2c(c1)sc1c(Nc3ccc4c(c3)OCCO4)ncnc12 | > 10 µM | > 10 µM | > 10 µM | > 10 µM | > 10 µM
COc1cc(Nc2ncnc3c2sc2ccccc23)cc(OC)c1OC | > 10 µM |  | > 10 µM | > 10 µM | > 10 µM
c1ccc(Nc2ncnc3c2sc2nccnc23)cc1 | > 10 µM |  | 5 µM | > 10 µM | > 10 µM
Nc1ncnc2c1sc1ccccc12 | 5.2 µM |  | 0.79 µM | > 10 µM | 5.1 µM

Structure (SMILES) | IC50 [1] | IC50 [2] | IC50 [3] | IC50 [4] | IC50 [5]
COc1ccc(Nc2ncnc3c2sc2ncccc23)cc1 | > 10 µM | 3.3 µM | 0.52 µM | > 10 µM | > 10 µM
Nc1ncnc2c1sc1nccnc12 | > 10 µM |  | 2.4 µM | > 10 µM | > 10 µM
Fc1cc(Br)ccc1Nc1ncnc2c1sc1cccnc12 | > 10 µM | > 10 µM | 11 µM | > 10 µM | 7.3 µM
COc1cc(Nc2ncnc3c2sc2ccccc23)cc(OC)c1 | > 10 µM |  | > 10 µM | > 10 µM | > 10 µM
COc1ccc(Nc2ncnc3c2sc2ncccc23)cc1OC | > 10 µM | 3.4 µM | > 10 µM | > 10 µM | 2.9 µM
COc1cc(Nc2ncnc3c2sc2cccnc23)cc(OC)c1OC | > 10 µM | > 10 µM | 4.1 µM | > 10 µM | > 10 µM
Nc1ncnc2c1sc1cccnc12 | > 10 µM | 5.2 µM | 1.8 µM | > 10 µM | 6 µM
COc1cc(Nc2ncnc3c2sc2ncccc23)cc(OC)c1 | > 10 µM | > 10 µM | > 10 µM | > 10 µM | > 10 µM
O=[N+]([O-])c1cc(Nc2ncnc3c2sc2nccnc23)ccc1O | > 10 µM |  | 1.4 µM | > 10 µM | > 10 µM
COc1cc(Nc2ncnc3c2sc2nccnc23)cc(OC)c1OC | > 10 µM |  | > 10 µM | > 10 µM | > 10 µM
c1cnc2sc3c(Nc4ccc5c(c4)OCCO5)ncnc3c2c1 | > 10 µM | > 10 µM | > 10 µM | > 10 µM | > 10 µM
COc1ccc(Nc2ncnc3c2sc2ccccc23)cc1 | > 10 µM |  | > 10 µM | > 10 µM | > 10 µM
c1ccc(Nc2ncnc3c2sc2ccccc23)cc1 | > 10 µM |  | > 10 µM | > 10 µM | > 10 µM
c1cnc2c(n1)sc1c(Nc3ccc4c(c3)OCO4)ncnc12 | > 10 µM |  | > 10 µM | > 10 µM | > 10 µM
O=[N+]([O-])c1cc(Nc2ncnc3c2sc2ccccc23)ccc1O | > 10 µM |  | > 10 µM | > 10 µM | > 10 µM
Fc1cc(Br)ccc1Nc1ncnc2c1sc1nccnc12 | > 10 µM |  | > 10 µM | > 10 µM | > 10 µM
Nc1ncnc2c1sc1ncccc12 | > 10 µM | 0.68 µM | 0.031 µM | > 10 µM | 2.8 µM
COc1ccc(Nc2ncnc3c2sc2nccnc23)cc1 | > 10 µM |  | > 10 µM | > 10 µM | > 10 µM
c1ccc(Nc2ncnc3c2sc2cccnc23)cc1 | > 10 µM | > 10 µM | 1.6 µM | > 10 µM | > 10 µM
Fc1cc(Br)ccc1Nc1ncnc2c1sc1ncccc12 | > 10 µM | 2.1 µM | 0.28 µM | > 10 µM | 0.89 µM
